Measurements pooled from the literature.
Compare with care: the assays were run in different laboratories.
Target: Tyrosine-protein kinase JAK2 (JAK2, Homo sapiens, UniProt O60674)
Observed: enzyme activity
Mode: inhibitor

COc1cc(Cl)c(C(=O)N[C@@H](CN[C@H]2CC[C@@H](N)CC2)Cc2ccc(C#N)cc2)cc1-c1ccc(CN[C@H](C)c2ccc(C)cc2)o1 — remaining activity (1 µM): 104%
Cn1c(=O)n(-c2ccc(C(C)(C)C#N)cc2)c2c3cc(-c4cnc5ccccc5c4)ccc3ncc21 — remaining activity (10 µM): 24%
Brc1cnc(Nc2cccc(CN3CCOCC3)c2)nc1NCCc1c[nH]cn1 — remaining activity (radiometric; 1 µM): 6%
Oc1cccc(-c2nc(N3CCOCC3)c3oc4ncccc4c3n2)c1 — remaining activity (10 µM): 93%
O=C(Nc1cnn(-c2csc(C(=O)NC3COC3)c2)c1)Nc1c(F)cccc1Cl — remaining activity (5 µM): 96.5%
COc1cc(Nc2cnc(C#N)c(O[C@H](C)CN(C)C)n2)ncc1-c1cnn(C)c1 — remaining activity (radiometric; 10 µM): 41%
Cc1cnc(NC2CCOCC2)nc1-n1cnc(C(=O)NC(CN)c2cc(F)cc(Cl)c2)c1 (stereo not shown) — remaining activity (radiometric; 1 µM): 104%
CC(C)(O)[C@H]1CC[C@H](Nc2ccc3ncc(-c4cccc(C(F)(F)F)c4)n3n2)CC1 — remaining activity (1 µM): 24.8%
O=C(Nc1cccc(Nc2ncc(Br)c(NCCc3cnc[nH]3)n2)c1)N1CCCC1 — remaining activity (radiometric; 1 µM): 24%
O=C(Nc1cnn(-c2csc(C(=O)NC3COC3)c2)c1)Nc1ccccc1Cl — remaining activity (5 µM): 98.2%
O=C(NCCCNc1nc(Nc2cccc(CN3CCOCC3)c2)ncc1C1CC1)C1CCC1 — remaining activity (radiometric; 1 µM): 46%
CC(C)(C)c1nc(-c2cccc(NS(=O)(=O)c3c(F)cccc3F)c2F)c(-c2ccnc(N)n2)s1 — remaining activity (radiometric; 1 µM): 90%
CN1CCc2cc(Nc3ncc(C4CC4)c(NCCCNC(=O)C4CCC4)n3)ccc2C1 — remaining activity (radiometric; 1 µM): 44%
Cc1ccc(C(=O)Nc2ccc(CN3CCN(C)CC3)c(C(F)(F)F)c2)cc1C#Cc1cnc2cccnn12 — remaining activity (23.5 nM): 58%
Cc1nn(CC(F)(F)F)cc1Nc1ncc(Br)c(NCc2ccc(S(N)(=O)=O)cc2)n1 — remaining activity (radiometric; 1 µM): 70%
CC(C)(C)c1nc2c(s1)c1nc(N)ncc1c1ccc(NS(=O)(=O)c3c(F)cccc3F)c(F)c12 — remaining activity (radiometric; 1 µM): 85%
